Results on three compounds are retold here after ChEMBL document CHEMBL1287748, “Design, synthesis and in vitro antimalarial evaluation of triazole-linked chalcone and dienone hybrid compounds” (Bioorg Med Chem, 2010).

In assay [1] the test system is Plasmodium falciparum. The experiment in a line: Antimalarial activity against chloroquine-sensitive Plasmodium falciparum D10 after 48 hrs. It is filed as functional, organism-based. The conditions noted are these: D10, 48 h. The essentials:
(§1)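 P. falciparum asexual culture in RPMI 1640 with glucose, HEPES, hypoxanthine, 5% Albumax, bicarbonate and gentamicin, sorbitol-synchronized at ring stage when needed. DMSO stocks serially diluted twofold in medium and added to parasitized erythrocytes at 2% hematocrit. Incubation 48 h at 37 °C under 3% O2/4% CO2/93% N2. pLDH read-out with Malstat plus NBT/PES at 620 nm. Runs in duplicate on two occasions; IC50 fitted from dose–response curves.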

For assay [2], the system named is Plasmodium falciparum. The experiment in a line: Antimalarial activity against chloroquine-resistant Plasmodium falciparum Dd2 after 48 hrs. It is filed as functional, organism-based. The conditions noted are these: Dd2, 48 h. Put shortly: as §1
Assay [3] has as its system Plasmodium falciparum. In words: Antimalarial activity against chloroquine-resistant Plasmodium falciparum W2 after 48 hrs by FACS analysis in presence of 10 % human serum. It counts as functional, organism-based. The conditions noted are these: W2, 48 h. Put shortly: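 W2 parasites grown in standard medium containing 10% human serum. Growth inhibition assay as in earlier published work, with parasite development scored by flow cytometry (FACS).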
(In flow cytometry, cells or beads pass a laser one at a time.)

Assay [4] is described as follows: Inhibition of beta-hematin formation assessed as equivalents of drug relative to hematin. It is filed as functional. Put shortly:
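Colorimetric assay quantifying a compound's inhibition of the conversion of hematin to beta-hematin. IC50 is expressed in equivalents of compound relative to hematin.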

In the case of `COc1cc(C(=O)/C=C/c2ccc(OC)c(OC)c2OC)ccc1OCc1cn(-c2ccnc3cc(Cl)ccc23)nn1`, the IC50 in the assay with Plasmodium falciparum [1] was determined as 300 nM; in the assay with Plasmodium falciparum [2], 300 nM; in the assay on Plasmodium falciparum [3], 500 nM; in assay [4] it was 4.1 equiv.
Take `COc1cc(C(=O)/C=C/c2ccc(F)cc2)ccc1OCc1cn(-c2ccnc3cc(Cl)ccc23)nn1`: the IC50 in the assay on Plasmodium falciparum [1] is 7400 nM; in the assay on Plasmodium falciparum [2], 1600 nM; in the assay with Plasmodium falciparum [3] it was 6900 nM; in assay [4], 4.8 equiv.
As to `COc1cc(C(=O)/C=C/c2ccc(F)cc2F)ccc1OCc1cn(-c2ccnc3cc(Cl)ccc23)nn1`, the IC50 in the assay with Plasmodium falciparum [1] was 4100 nM; with Plasmodium falciparum [2], 2100 nM; in the assay with Plasmodium falciparum [3], 10600 nM; in assay [4] it was 1.6 equiv.
